PubChem BioAssay AID493096 (Broad Institute, 2011)
“And” between values parts separate entries of the source, which are not always exact repeats. Equal entries are not always repeated. The source made the active and inactive calls.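 The calls were made as follows: active = signal drops and an active concentration is fitted at or below ten times the top valid dose of that sample; inconclusive = flat fit between -70 and -30%, or poor fit quality; inactive = the rest.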

system: not listed separately; experiment: Vibrio harveyi quorum sensing luminescence inhibitors, dose response, counter-screen for LuxS inhibitor project, strain BB721, dry powder, set 2 (AID 493096); conditions: Vibrio harveyi BB721 quorum sensing luminescence, 9 h; at 16 µM (top of the series)
Outline: (§1)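 assay system = Vibrio harveyi BB721, strain with quorum sensing constitutively on | quantity = culture at initial OD600 0.0005 | buffer or medium = AB (autoinducer bioassay) growth medium | incubation = compound exposure of 9 h at 30 °C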

**Q.** With CCc1ccc(C(=O)Nc2ccc(Br)cn2)cc1 as the compound, how does the activity change, negative = inhibition read?
**A.** Its activity change, negative = inhibition is -2.33% (inactive).

system: Vibrio harveyi BB721 quorum sensing luminescence, 9 h; experiment: as above; conditions: not given
Outline: as §1

**Q.** For Cc1cccc(NS(=O)(=O)c2ccc(Oc3ccccc3)cc2)n1, which AC50 is on record?
**A.** The AC50 was 11.1 µM and 15.4 µM.

**Q.** Which AC50 does the source give for Cc1cccc(NC(=O)c2ccc(Oc3ccccc3)cc2)n1 here?
**A.** Its AC50 is 14.9 µM.

**Q.** Which AC50 does the source give for COc1cc(NC(=O)CN2C(=O)NC(c3ccccc3)(c3ccccc3)C2=O)cc(OC)c1 here?
**A.** Its AC50 is 0.769 µM and 1.14 µM.

**Q.** For O=C1C=C/C(=C/Br)O1, which AC50 is on record?
**A.** The AC50 was 6.86 µM.

**Q.** For CCc1ccc(S(=O)(=O)Nc2ccc(Br)cn2)cc1, which AC50 is on record?
**A.** The AC50 was 14.8 µM.
